Assay results taken from ChEMBL document CHEMBL1133453, “Further studies on nociceptin-related peptides: discovery of a new chemical template with antagonist activity on the nociceptin receptor” (J Med Chem, 2000).
The source made the active and inactive calls. The calls are words filed in the database; no cut-off is given here. Numbered stars: 1 amine (or outer) side, 2 acyl side, 3 side chain; on linkers, the order of the positions; unused ones are H or OH. Square brackets hold non-standard residues; d marks the D form. Peptide text beside a SMILES is read from it. X4 = Cc1ccc(C[C@H](N)CN(CC(=O)[*:2])[*:1])cc1; X2 = N[C@@H](Cc1ccccc1)CN(CC(=O)[*:2])[*:1]; X3 = N[C@@H](CC1CCCCC1)CN(CC(=O)[*:2])[*:1]; Nphe = O=C(O)CNCc1ccccc1

What was measured:
Mus musculus [1] = species on record: Mus musculus; assay: Potency (Emax) against electrically evoked contraction (twitch response) in mouse vas deferens; NA means Inactive up to 10 uM; type: functional, organism-based
Method in brief: (§1)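 Mouse vas deferens held in Mg2+-free Krebs at 33 °C under 0.3 g resting tension. Field stimulation through platinum electrodes with supramaximal 1-ms pulses at 0.1 Hz, twitches recorded isotonically. After about 2 h equilibration, cumulative concentration-response curves built in 0.5 log steps up to 10 µM. pEC50 taken as the concentration giving half-maximal effect. Mean of at least 3 experiments.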

Mus musculus [2] = species on record: Mus musculus; assay: Compound was tested for agonistic activity against electrically evoked contraction (twitch response) in mouse vas deferens; NA means Inactive up to 10 uM; type: functional, organism-based; method in brief: as §1
Mus musculus [3] = species on record: Mus musculus; assay: Compound was tested for the antagonistic activity on mouse vas deferens using NC(1-13)NH2 as agonist; type: functional
Method in brief: (§2)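 Electrically stimulated mouse vas deferens (Mg2+-free Krebs, 33 °C, 0.1 Hz, 1-ms pulses). Antagonist at 10 µM added 15 min before a cumulative NC(1-13)NH2 concentration-response curve. pKB calculated with the Gaddum-Schild equation, assuming a slope of 1, from the concentration ratio. Mean of at least 3 experiments, with 95% confidence limits.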

Nociceptin receptor = Nociceptin receptor (Mus musculus, UniProt P35377); assay: Affinity to nociceptin receptors on mouse forebrain membranes by [3H]NC-NH2 displacement.
Method in brief: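 Forebrain membranes from male Swiss mice (25-30 g), homogenized in 50 mM Tris HCl, 2 mM EDTA, 100 µM PMSF, pH 7.4, then preincubated 30 min at 37 °C. Bound ligand separated by GF/C filtration. Ki obtained by nonlinear least-squares fitting.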

Mus musculus [4] = species on record: Mus musculus; assay: Compound was tested for the antagonistic activity on mouse vas deferens using NC(1-13)NH2 as agonist; NA means Inactive up to 10 uM; type: functional, organism-based; method in brief: as §2
Mus musculus [5] = species on record: Mus musculus; assay: Potency (Emax) against electrically evoked contraction (twitch response) in mouse vas deferens; type: functional; method in brief: as §1
Mus musculus [6] = species on record: Mus musculus; assay: Compound was tested for agonistic activity against electrically evoked contraction (twitch response) in mouse vas deferens; type: functional, organism-based; method in brief: as §1

Chain of Nociceptin receptor (P35377 whole entry): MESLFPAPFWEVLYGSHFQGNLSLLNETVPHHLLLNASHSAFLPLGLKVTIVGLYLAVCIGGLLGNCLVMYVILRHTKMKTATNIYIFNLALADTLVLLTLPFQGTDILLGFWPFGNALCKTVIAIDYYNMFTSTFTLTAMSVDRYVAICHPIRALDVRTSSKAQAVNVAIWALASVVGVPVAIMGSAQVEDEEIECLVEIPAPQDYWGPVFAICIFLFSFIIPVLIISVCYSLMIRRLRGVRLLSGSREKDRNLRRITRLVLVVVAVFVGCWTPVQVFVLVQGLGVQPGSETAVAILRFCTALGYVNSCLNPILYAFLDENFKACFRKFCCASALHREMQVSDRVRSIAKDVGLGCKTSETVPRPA

| Structure (SMILES) | Emax (Mus musculus [1]) | Log EC50 (Mus musculus [2]) | pKB (Mus musculus [3]) | Ki (Nociceptin receptor) [nM] | pKB (Mus musculus [4]) | Emax (Mus musculus [5]) [%] | EC50 (Mus musculus [6]) [nM] |
| --- | --- | --- | --- | --- | --- | --- | --- |
| CC(C)C[C@H](NC(=O)[C@H](CCCCN)NC(=O)[C@H](CCCN=C(N)N)NC(=O)[C@H](C)NC(=O)[C@H](CO)NC(=O)[C@H](CCCCN)NC(=O)[C@H](CCCN=C(N)N)NC(=O)[C@H](C)NC(=O)CNC(=O)[C@@H](NC(=O)[C@H](Cc1ccccc1)NC(=O)CNC(=O)CNC[C@@H](N)Cc1ccccc1)[C@@H](C)O)C(=O)N[C@@H](C)C(=O)N[C@@H](CC(N)=O)C(=O)N[C@@H](CCC(N)=O)C(N)=O (H-[X2]GFTGARKSARKLANQ-NH2) | inactive | inactive | 7 | 20 | – | – | – |
| Cc1ccc(CNCC(=O)NCC(=O)NCC(=O)N[C@@H](Cc2ccccc2)C(=O)N[C@H](C(=O)NCC(=O)N[C@@H](C)C(=O)N[C@@H](CCCN=C(N)N)C(=O)N[C@@H](CCCCN)C(=O)N[C@@H](CO)C(=O)N[C@@H](C)C(=O)N[C@@H](CCCN=C(N)N)C(=O)N[C@@H](CCCCN)C(N)=O)[C@@H](C)O)cc1 | inactive | inactive | – | 2510 | inactive | – | – |
| C[C@H](NC(=O)CNC(=O)[C@@H](NC(=O)[C@H](Cc1ccccc1)NC(=O)CNC(=O)CNC(=O)CNCC1CCCCC1)[C@@H](C)O)C(=O)N[C@@H](CCCN=C(N)N)C(=O)N[C@@H](CCCCN)C(=O)N[C@@H](CO)C(=O)N[C@@H](C)C(=O)N[C@@H](CCCN=C(N)N)C(=O)N[C@@H](CCCCN)C(N)=O | inactive | inactive | – | 2510 | inactive | – | – |
| C[C@H](NC(=O)CNC(=O)[C@@H](NC(=O)[C@H](Cc1ccccc1)NC(=O)CNC(=O)CNC[C@@H](N)CC1CCCCC1)[C@@H](C)O)C(=O)N[C@@H](CCCN=C(N)N)C(=O)N[C@@H](CCCCN)C(=O)N[C@@H](CO)C(=O)N[C@@H](C)C(=O)N[C@@H](CCCN=C(N)N)C(=O)N[C@@H](CCCCN)C(N)=O (H-[X3]GFTGARKSARK-NH2) | inactive | inactive | – | 316 | inactive | – | – |
| C[C@H](NC(=O)CNC(=O)[C@@H](NC(=O)[C@H](Cc1ccccc1)NC(=O)CNC(=O)CNC(=O)CNCc1ccc(O)cc1)[C@@H](C)O)C(=O)N[C@@H](CCCN=C(N)N)C(=O)N[C@@H](CCCCN)C(=O)N[C@@H](CO)C(=O)N[C@@H](C)C(=O)N[C@@H](CCCN=C(N)N)C(=O)N[C@@H](CCCCN)C(N)=O | inactive | inactive | – | 3160 | inactive | – | – |
| C[C@H](NC(=O)CNC(=O)[C@@H](NC(=O)[C@H](Cc1ccccc1)NC(=O)CNC(=O)CNC(=O)[C@@H](N)Cc1ccccc1)[C@@H](C)O)C(=O)N[C@@H](CCCN=C(N)N)C(=O)N[C@@H](CCCCN)C(=O)N[C@@H](CO)C(=O)N[C@@H](C)C(=O)N[C@@H](CCCN=C(N)N)C(N)=O (H-FGGFTGARKSAR-NH2) | – | – | – | 25.1 | – | -79 | 794 |
| C[C@H](NC(=O)CNC(=O)[C@@H](NC(=O)[C@H](Cc1ccccc1)NC(=O)CNC(=O)CNC(=O)[C@@H](N)Cc1ccccc1)[C@@H](C)O)C(=O)N[C@@H](CCCN=C(N)N)C(=O)N[C@@H](CCCCN)C(N)=O (H-FGGFTGARK-NH2) | inactive | inactive | – | > 10000 | inactive | – | – |
| CC(C)C[C@H](N)C(=O)NCC(=O)NCC(=O)N[C@@H](Cc1ccccc1)C(=O)N[C@H](C(=O)NCC(=O)N[C@@H](C)C(=O)N[C@@H](CCCN=C(N)N)C(=O)N[C@@H](CCCCN)C(=O)N[C@@H](CO)C(=O)N[C@@H](C)C(=O)N[C@@H](CCCN=C(N)N)C(=O)N[C@@H](CCCCN)C(N)=O)[C@@H](C)O (H-LGGFTGARKSARK-NH2) | – | – | – | 2.51 | – | -80 | 25.1 |
| Cc1ccc(C[C@H](N)C(=O)NCC(=O)NCC(=O)N[C@@H](Cc2ccccc2)C(=O)N[C@H](C(=O)NCC(=O)N[C@@H](C)C(=O)N[C@@H](CCCN=C(N)N)C(=O)N[C@@H](CCCCN)C(=O)N[C@@H](CO)C(=O)N[C@@H](C)C(=O)N[C@@H](CCCN=C(N)N)C(=O)N[C@@H](CCCCN)C(N)=O)[C@@H](C)O)cc1 | – | – | – | 200 | – | -70 | 2510 |
| C[C@H](NC(=O)CNC(=O)[C@@H](NC(=O)[C@H](Cc1ccccc1)NC(=O)CNC(=O)CNC(=O)CNCc1ccccc1)[C@@H](C)O)C(=O)N[C@@H](CCCN=C(N)N)C(=O)N[C@@H](CCCCN)C(=O)N[C@@H](CO)C(=O)N[C@@H](C)C(=O)N[C@@H](CCCN=C(N)N)C(N)=O (H-[Nphe]GGFTGARKSAR-NH2) | inactive | inactive | – | 3160 | inactive | – | – |
| C[C@H](NC(=O)CNC(=O)[C@@H](NC(=O)[C@H](Cc1ccccc1)NC(=O)CNC(=O)CNC(=O)[C@@H](N)Cc1ccc(O)cc1)[C@@H](C)O)C(=O)N[C@@H](CCCN=C(N)N)C(=O)N[C@@H](CCCCN)C(=O)N[C@@H](CO)C(=O)N[C@@H](C)C(=O)N[C@@H](CCCN=C(N)N)C(=O)N[C@@H](CCCCN)C(N)=O (H-YGGFTGARKSARK-NH2) | – | – | – | 3.98 | – | -89 | 25.1 |
| C[C@H](NC(=O)CNC(=O)[C@@H](NC(=O)[C@H](Cc1ccccc1)NC(=O)CNC(=O)CNC[C@@H](N)Cc1ccccc1)[C@@H](C)O)C(=O)N[C@@H](CCCN=C(N)N)C(=O)N[C@@H](CCCCN)C(=O)N[C@@H](CO)C(=O)N[C@@H](C)C(=O)N[C@@H](CCCN=C(N)N)C(=O)N[C@@H](CCCCN)C(N)=O (H-[X2]GFTGARKSARK-NH2) | inactive | inactive | 6.8 | 10 | – | – | – |
| C[C@H](NC(=O)CNC(=O)[C@@H](NC(=O)[C@H](Cc1ccccc1)NC(=O)CNC(=O)CNC[C@@H](N)Cc1ccccc1)[C@@H](C)O)C(=O)N[C@@H](CCCN=C(N)N)C(=O)N[C@@H](CCCCN)C(N)=O (H-[X2]GFTGARK-NH2) | inactive | inactive | 5.1 | > 10000 | – | – | – |
| C[C@H](NC(=O)CNC(=O)[C@@H](NC(=O)[C@H](Cc1ccccc1)NC(=O)CNC(=O)CNC(=O)[C@@H](N)Cc1ccccc1)[C@@H](C)O)C(=O)N[C@@H](CCCNC(=N)N)C(=O)N[C@@H](CCCCN)C(=O)N[C@@H](CO)C(=O)N[C@@H](C)C(=O)N[C@@H](CCCNC(=N)N)C(=O)N[C@@H](CCCCN)C(N)=O | – | – | – | – | – | -84 | 15.8 |
| CC(C)CNCC(=O)NCC(=O)NCC(=O)N[C@@H](Cc1ccccc1)C(=O)N[C@H](C(=O)NCC(=O)N[C@@H](C)C(=O)N[C@@H](CCCN=C(N)N)C(=O)N[C@@H](CCCCN)C(=O)N[C@@H](CO)C(=O)N[C@@H](C)C(=O)N[C@@H](CCCN=C(N)N)C(=O)N[C@@H](CCCCN)C(N)=O)[C@@H](C)O | inactive | inactive | – | 2510 | inactive | – | – |
| C[C@H](NC(=O)CNC(=O)[C@@H](NC(=O)[C@H](Cc1ccccc1)NC(=O)CNC(=O)CNC(=O)[C@@H](N)CC1CCCCC1)[C@@H](C)O)C(=O)N[C@@H](CCCN=C(N)N)C(=O)N[C@@H](CCCCN)C(=O)N[C@@H](CO)C(=O)N[C@@H](C)C(=O)N[C@@H](CCCN=C(N)N)C(=O)N[C@@H](CCCCN)C(N)=O | – | – | – | 1 | – | -84 | 12.6 |
| Cc1ccc(C[C@H](N)CNCC(=O)NCC(=O)N[C@@H](Cc2ccccc2)C(=O)N[C@H](C(=O)NCC(=O)N[C@@H](C)C(=O)N[C@@H](CCCN=C(N)N)C(=O)N[C@@H](CCCCN)C(=O)N[C@@H](CO)C(=O)N[C@@H](C)C(=O)N[C@@H](CCCN=C(N)N)C(=O)N[C@@H](CCCCN)C(N)=O)[C@@H](C)O)cc1 (H-[X4]GFTGARKSARK-NH2) | inactive | inactive | 5.7 | 631 | – | – | – |
| C[C@H](NC(=O)CNC(=O)[C@@H](NC(=O)[C@H](Cc1ccccc1)NC(=O)CNC(=O)CNC(=O)CNCc1ccccc1)[C@@H](C)O)C(=O)N[C@@H](CCCN=C(N)N)C(=O)N[C@@H](CCCCN)C(=O)N[C@@H](CO)C(=O)N[C@@H](C)C(=O)N[C@@H](CCCN=C(N)N)C(=O)N[C@@H](CCCCN)C(N)=O | inactive | inactive | 6.4 | – | – | – | – |
| CC(C)C[C@H](NC(=O)[C@H](CCCCN)NC(=O)[C@H](CCCN=C(N)N)NC(=O)[C@H](C)NC(=O)[C@H](CO)NC(=O)[C@H](CCCCN)NC(=O)[C@H](CCCN=C(N)N)NC(=O)[C@H](C)NC(=O)CNC(=O)[C@@H](NC(=O)[C@H](Cc1ccccc1)NC(=O)CNC(=O)CNC(=O)CNCc1ccccc1)[C@@H](C)O)C(=O)N[C@@H](C)C(=O)N[C@@H](CC(N)=O)C(=O)N[C@@H](CCC(N)=O)C(N)=O | inactive | inactive | 6.3 | 126 | – | – | – |
| C[C@H](NC(=O)CNC(=O)[C@@H](NC(=O)[C@H](Cc1ccccc1)NC(=O)CNC(=O)CNC[C@@H](N)Cc1ccccc1)[C@@H](C)O)C(=O)N[C@@H](CCCN=C(N)N)C(=O)N[C@@H](CCCCN)C(=O)N[C@@H](CO)C(=O)N[C@@H](C)C(=O)N[C@@H](CCCN=C(N)N)C(N)=O (H-[X2]GFTGARKSAR-NH2) | inactive | inactive | 5.2 | 398 | – | – | – |
